Test results taken from publication PMC5042352 (Analytical methods : advancing methods and applications, 2016).

How the values were obtained:
[1] = reported; cited from earlier work
[2] = Stability of the analytes in human plasma at QC levels; format: in vitro ADME; details: n = 5; for Short-term Dev. (%) / Short-term MCM ± SD: 6 h, r.t.; for Short-term Dev. (%) / Short-term MCM ± SD / Long-term Dev. (%) / Long-term MCM ± SD / Freeze–thaw Dev. (%) / Freeze–thaw MCM ± SD: human plasma; for Long-term Dev. (%) / Long-term MCM ± SD: 40 days; for Long-term Dev. (%) / Long-term MCM ± SD / Freeze–thaw Dev. (%) / Freeze–thaw MCM ± SD: −40 °C; for The autosampler Dev. (24h, %) / The autosampler MCM ± SD (24h) / The autosampler Dev. (48h, %) / The autosampler MCM ± SD (48h): autosampler r.t.; for Freeze–thaw Dev. (%) / Freeze–thaw MCM ± SD: four cycles
Summary of the method: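 QC plasma made by spiking working solution into drug-free human plasma (1:9); the phosphate ester is pre-stabilised with 2M sodium cacodylate and 50% KF. Freeze-thaw: frozen at −40 °C for 24 h, thawed at 25 °C. Short-term: 6 h at room temperature. Long-term: −40 °C for 40 days. Quantified by UPLC-MS/MS against 1/x-weighted analyte/IS peak-area-ratio calibration curves.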

[3] = format: in vivo, human (Chinese male healthy subjects); details: after i.m. injection of the compound medicine BSP and BDP

Short-term Dev. (%) ([2]; high QC) | Short-term MCM ± SD ([2]; high QC) | Long-term Dev. (%) ([2]; high QC) | Long-term MCM ± SD ([2]; high QC) | The autosampler Dev. (24h, %) ([2]; high QC) [%] | The autosampler MCM ± SD (24h) ([2]; high QC) | The autosampler Dev. (48h, %) ([2]; high QC) [%] | The autosampler MCM ± SD (48h) ([2]; high QC) | Freeze–thaw Dev. (%) ([2]; high QC) | Freeze–thaw MCM ± SD ([2]; high QC) | Short-term Dev. (%) ([2]; low QC) | Short-term MCM ± SD ([2]; low QC) | Long-term Dev. (%) ([2]; low QC) | Long-term MCM ± SD ([2]; low QC) | The autosampler Dev. (24h, %) ([2]; low QC) [%] | The autosampler MCM ± SD (24h) ([2]; low QC) | The autosampler Dev. (48h, %) ([2]; low QC) [%] | The autosampler MCM ± SD (48h) ([2]; low QC) | Freeze–thaw Dev. (%) ([2]; low QC) | Freeze–thaw MCM ± SD ([2]; low QC) | SMILES | other results
−0.51 | 44.42 ± 0.893 × 10^−9 mol·dm^−3 | 4.01 | 46.43 ± 1.399 × 10^−9 mol·dm^−3 | −6.84 | 41.59 ± 1.016 × 10^−9 mol·dm^−3 | −2.95 | 43.33 ± 1.131 × 10^−9 mol·dm^−3 | 0.68 | 44.94 ± 1.177 × 10^−9 mol·dm^−3 | 4.0 | 0.258 ± 0.048 × 10^−9 mol·dm^−3 | −3.2 | 0.240 ± 0.012 × 10^−9 mol·dm^−3 | −11.2 | 0.220 ± 0.016 × 10^−9 mol·dm^−3 | −10.4 | 0.222 ± 0.020 × 10^−9 mol·dm^−3 | 11.2 | 0.276 ± 0.042 × 10^−9 mol·dm^−3 | CCC(=O)OCC(=O)[C@@]1(OC(=O)CC)[C@@H](C)C[C@H]2[C@@H]3CCC4=CC(=O)C=C[C@]4(C)[C@@]3(F)[C@@H](O)C[C@@]21C [BDP, betamethasone dipropionate] | elimination half-life time [1]: 25.8 min; Short-term Dev. (%) ([2]; middle QC): 2.04%; Short-term MCM ± SD ([2]; middle QC): 4.746 ± 0.155 × 10^−9 mol·dm^−3; Long-term Dev. (%) ([2]; middle QC): 1.80%; Long-term MCM ± SD ([2]; middle QC): 4.734 ± 0.141 × 10^−9 mol·dm^−3; The autosampler Dev. (24h, %) ([2]; middle QC): −7.45%; The autosampler MCM ± SD (24h) ([2]; middle QC): 4.304 ± 0.123 × 10^−9 mol·dm^−3; The autosampler Dev. (48h, %) ([2]; middle QC): −5.68%; The autosampler MCM ± SD (48h) ([2]; middle QC): 4.387 ± 0.103 × 10^−9 mol·dm^−3; Freeze–thaw Dev. (%) ([2]; middle QC): 3.45%; Freeze–thaw MCM ± SD ([2]; middle QC): 4.811 ± 0.135 × 10^−9 mol·dm^−3
−8.64 | 3.944 ± 0.303 × 10^−9 mol·dm^−3 | −9.13 | 3.924 ± 0.078 × 10^−9 mol·dm^−3 | −8.3 | 3.960 ± 0.160 × 10^−9 mol·dm^−3 | −9.13 | 3.924 ± 0.171 × 10^−9 mol·dm^−3 | −2.48 | 4.211 ± 0.301 × 10^−9 mol·dm^−3 | 2.97 | 0.463 ± 0.062 × 10^−9 mol·dm^−3 | 8.42 | 0.488 ± 0.067 × 10^−9 mol·dm^−3 | 7.92 | 0.486 ± 0.020 × 10^−9 mol·dm^−3 | −0.5 | 0.448 ± 0.038 × 10^−9 mol·dm^−3 | 2.97 | 0.463 ± 0.024 × 10^−9 mol·dm^−3 | CCC(=O)OCC(=O)[C@@]1(O)[C@@H](C)C[C@H]2[C@@H]3CCC4=CC(=O)C=C[C@]4(C)[C@@]3(F)[C@@H](O)C[C@@]21C [B21P, betamethasone 21-monopropionate] | plasma concentration in healthy subjects' plasma samples (detectability) [3]: slightly above the LLOQ; Short-term Dev. (%) ([2]; middle QC): −2.87%; Short-term MCM ± SD ([2]; middle QC): 1.873 ± 0.094 × 10^−9 mol·dm^−3; Long-term Dev. (%) ([2]; middle QC): −1.98%; Long-term MCM ± SD ([2]; middle QC): 1.891 ± 0.143 × 10^−9 mol·dm^−3; The autosampler Dev. (24h, %) ([2]; middle QC): 2.05%; The autosampler MCM ± SD (24h) ([2]; middle QC): 1.993 ± 0.129 × 10^−9 mol·dm^−3; The autosampler MCM ± SD (48h) ([2]; middle QC): 2.007 ± 0.156 × 10^−9 mol·dm^−3; Freeze–thaw Dev. (%) ([2]; middle QC): 1.08%; Freeze–thaw MCM ± SD ([2]; middle QC): 1.949 ± 0.147 × 10^−9 mol·dm^−3
